{"data": "Experimental data pooled from the literature", "read-out": "cell growth or viability", "note": "Each line is one published result; the experiments were not run side by side."}
{"SMILES": "COc1ccc2c(c1OC)C(=O)O[C@@H]2[C@H]1c2c(cc3c(c2OC)OCO3)CCN1C", "cell line": "FaDu", "time": "72 h", "measurement": "IC50", "value": "15.2 µM"}
{"SMILES": "CC(=O)Nc1cccc(-n2c(=O)n(C3CC3)c(=O)c3c(Nc4ccc(I)cc4F)n(C)c(=O)c(C)c32)c1", "cell line": "SW-620", "technique": "resazurin", "tested at": "6.25 nM", "time": "72 h", "measurement": "viability", "value": "38.8%"}
{"SMILES": "CC/C(=C(\\c1ccccc1)c1ccc(OCCN(C)C)cc1)c1ccccc1", "cell line": "CAPAN-1", "technique": "ATP luminescence", "time": "72 h", "measurement": "EC90", "value": "28.4 µM"}
{"SMILES": "CC(C)C[C@H](NC(=O)[C@H](Cc1ccccc1)NC(=O)c1cnccn1)B(O)O", "cell line": "SAOS-2", "technique": "ATP luminescence", "measurement": "IC50", "value": "0.025 µM"}
{"SMILES": "Nc1ccn([C@@H]2O[C@H](CO)[C@@H](O)[C@@H]2O)c(=O)n1", "cell line": "FaDu", "technique": "CCK-8", "tested at": "40 nM", "time": "96 h", "measurement": "inhibition", "value": "50%"}
{"SMILES": "COc1cc(Nc2nccc(-c3cnn4nc(OC)ccc34)n2)cc(C(F)(F)F)c1", "cell line": "SK-MEL3", "technique": "ATP luminescence", "measurement": "IC50", "value": "1.6 µM"}
{"SMILES": "CN1CCN(C(=O)[C@H](CCCN[C@@H]2C[C@H]2c2ccc(F)cc2)NC(=O)c2ccc(-n3ccnn3)cc2)CC1", "cell line": "TF-1a", "technique": "resazurin", "time": "96 h", "measurement": "EC50", "value": "0.0311 µM"}
{"SMILES": "Cc1nc(NC(=O)N2CCC[C@H]2C(N)=O)sc1-c1ccnc(C(C)(C)C(F)(F)F)c1", "cell line": "HCC1954", "time": "5 days", "measurement": "EC50", "value": "1.13 µM"}
{"SMILES": "COc1ccc(-c2c(-c3ccc(C#N)c(F)c3)nc(N3CCC(N)CC3)n(C)c2=O)cc1F", "cell line": "TF-1a", "technique": "resazurin", "time": "96 h", "measurement": "EC50", "value": "0.00787 µM"}
{"SMILES": "COc1cccc2c1C(=O)c1c(O)c3c(c(O)c1C2=O)C[C@@](O)(C(=O)CO)C[C@@H]3O[C@H]1C[C@H](N)[C@H](O)[C@H](C)O1", "cell line": "SUM159", "technique": "MTT", "time": "48 h", "measurement": "IC90", "value": "> 20 µM"}
